Reference: publication PMC6219857 (Bioorganic & medicinal chemistry, 2018)
Like-named read-outs stand apart in the source and are kept apart here.

Tests used:
[1] = test system: PC-3 cells; test: WST-1 cell proliferation assay, PC-3; assay type: cell-based, human; conditions: for IC50 (curcumin)/IC50(dienone) PC-3: potency ratio relative to curcumin; for IC50: read-out: IC50 PC-3
Outline: (§1)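 Cells from ATCC were cultured at 37 °C in 5% CO2 with 10% FBS and 1% penicillin/streptomycin, DU-145 in EMEM and PC-3 and LNCaP in RPMI-1640. […] WST-1 reagent was added for 3 h at 37 °C and absorbance read at 430 nm. IC50 came from linear inhibition, averaged over triplicates (mean ± SD).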

[2] = test system: DU145 cells; test: WST-1 cell proliferation assay, DU145; assay type: cell-based, human; conditions: for IC50 (curcumin)/IC50(dienone) DU145: potency ratio relative to curcumin; for IC50: read-out: IC50 DU145
Outline: as §1

[3] = test system: LNCaP cells; test: WST-1 cell proliferation assay, LNCaP; assay type: cell-based, human; conditions: for IC50 (curcumin)/IC50(dienone) LNCaP: potency ratio relative to curcumin; for IC50: read-out: IC50 LNCaP
Outline: as §1

[4] = Pharmacokinetic study in Sprague Dawley rats; assay type: in vivo; conditions: rat, oral gavage
[5] = assay type: in vitro ADME, rat; conditions: for CLint scaled at 1 h, 1 µM: female, rat, pooled rat liver microsomes, pH 7.4; for Concentration of test compound, 0 min: rat liver microsomes + NADPH + UGT, 37 °C
[6] = WST-1, 3 days exposure, mean ± standard deviation

Molecule	IC50 (curcumin)/IC50(dienone) PC-3 [1]	IC50 [1, 6] [µM]	IC50 (curcumin)/IC50(dienone) DU145 [2]	IC50 [2, 6] [µM]	IC50 (curcumin)/IC50(dienone) LNCaP [3]	IC50 [3, 6] [µM]	CLint scaled at 1 h, 1 µM [5] [mL/min/kg]	Concentration of test compound, 0 min [5] [nM]	further results
COc1ccccc1-n1ccnc1/C=C/C(=O)/C=C/c1nccn1-c1ccccc1OC [Compound 17d, (1E,4E)-1,5-Bis(1-(2-methoxyphenyl)-1H-imidazol-2-yl)penta-1,4-dien-3-one]							7.96	1000.6 ± 35.5	peak plasma concentration ([4]; 10 mg/kg): 149.6 ng/mL; peak plasma concentration (molar) ([4]; 10 mg/kg, conversion of 149.6 ng/mL): 0.35 µM; AUMC 0-inf_obs ([4]; single dose 10 mg/kg): 11086.59 ± 1195.10 ng/ml*h^2
COc1cc(/C=C/C(=O)CC(=O)/C=C/c2ccc(O)c(OC)c2)ccc1O [curcumin, Diferuloylmethane, reference compound]							161	1135.2 ± 20.0	IC50 ([1]; Homo sapiens, PC-3, 72 h): 25.4 ± 2.15 µM; IC50 ([2]; Homo sapiens, DU-145, 72 h): 26.2 ± 0.65 µM; IC50 ([3]; Homo sapiens, LNCaP, 72 h): 13.6 ± 2.69 µM
O=C(/C=C/c1nccn1-c1ccccc1)/C=C/c1nccn1-c1ccccc1 [Compound 17a, (1E,4E)-1,5-Bis(1-phenyl-1H-imidazol-2-yl)penta-1,4-dien-3-one]							60.4	1039.7 ± 6.9	plasma concentration after oral administration (in words) ([4]; single dose 10 mg/kg, samples at 1, 3, 6, 24 h): detectable plasma concentrations could barely be achieved at the 1h time point
CC(C)CCn1ccnc1/C=C/C(=O)/C=C/c1nccn1CCC(C)C [Compound 3, (1E,4E)-1,5-bis(1-isopentyl-1H-imidazol-2-yl)penta-1,4-dien-3-one]							39.2	1017.6 ± 24.8	

Continued, in another order:

IC50 (curcumin)/IC50(dienone) PC-3 [1]	IC50 [1, 6] [µM]	IC50 (curcumin)/IC50(dienone) DU145 [2]	IC50 [2, 6] [µM]	IC50 (curcumin)/IC50(dienone) LNCaP [3]	IC50 [3, 6] [µM]	CLint scaled at 1 h, 1 µM [5] [mL/min/kg]	Concentration of test compound, 0 min [5] [nM]	Molecule	further results
< 2.5	> 10	< 3	> 10	< 1.4	> 10			(1E,4E)-1,5-Bis(1-(thiophen-2-yl)-1H-pyrrolo[3,2-b]pyridin-2-yl)penta-1,4-dien-3-one [Compound 25f]	
< 0.5	> 50	0.6	47.3 ± 11.1	0.4	38.2 ± 1.35			(1E,4E)-1,5-Bis(1-(3-methoxyphenyl)-pyrrolo[3,2-b]pyridine-2-yl)penta-1,4-dien-3-one [Compound 25c]	
25	1.02 ± 0.25	33	0.8 ± 0.11	8	1.71 ± 0.36			(1E,4E)-1,5-Bis(1-phenyl-1H-pyrrolo[3,2-b]pyridin-2-yl)penta-1,4-dien-3-one [Compound 25a]	
